Measurements taken from ChEMBL document CHEMBL5321236, “Fluoro-labelled sp2-iminoglycolipids with immunomodulatory properties” (Eur J Med Chem, 2023).
Calls of active or inactive are those of the source. The rule behind the calls is not given here.

What was measured:
A549 = assay: Growth inhibition of human A549 cells measured after 48 hrs by SRB colorimetric assay; assay type: functional
In short: (§1)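 NCI-based protocol with sulforhodamine B read-out. Seeded 2500 (A549, HBL-100, HeLa, SW1573), 5000 (T-47D, WiDr, SW1573/P-gp) or 7000 (BJ-hTERT) cells/well. Exposed 48 h to serial decimal dilutions, 0.001–100 μM, from 40 mM DMSO stock. GI50 by NCI formulas; mean of three or more experiments ± SD.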

SW1573 [1] = assay: Growth inhibition of human SW1573 cells measured after 48 hrs by SRB colorimetric assay; assay type: functional; in short: as §1
HeLa = assay: Growth inhibition of human HeLa cells measured after 48 hrs by SRB colorimetric assay; assay type: functional; in short: as §1
HBL-100 = assay: Growth inhibition of human HBL-100 cells measured after 48 hrs by SRB colorimetric assay; assay type: functional; in short: as §1
T47D = assay: Growth inhibition of human T47D cells measured after 48 hrs by SRB colorimetric assay; assay type: functional; in short: as §1
WiDr = assay: Growth inhibition of human WiDr cells measured after 48 hrs by SRB colorimetric assay; assay type: functional; in short: as §1
BV-2 [2] = assay: Protection against LPS induced inflammation in mouse BV-2 cells assessed as decrease in IL1-beta mRNA expression at 10 uM incubated for 24 hrs with LPS stimulation by qRT-PCR analysis
BV-2 [3] = assay: Cytotoxicity against mouse BV-2 cells at 10 uM measured after 24 hr by crystal violet staining based analysis; assay type: toxicity, cell-based; details: bv-2, 24 h
In short: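 Bv.2 cells grown to 70% confluence, exposed 24 h in serum-free medium to 0.1, 1.0, 10 and 25 μM. Fixed with 1% glutaraldehyde, stained with 0.1% crystal violet, dye released in 10% acetic acid, absorbance 590 nm. Mean ± SEM, n ≥ 3 independent experiments.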

BV-2 [4] = assay: Protection against LPS induced inflammation in mouse BV-2 cells assessed as decrease in Tnf-alpha mRNA expression at 10 uM incubated for 24 hrs with LPS stimulation by qRT-PCR analysis
BV-2 [5] = assay: Antiinflammatory activity in mouse BV-2 cells assessed as restoration of […] expression level at 10 uM incubated for 24 hrs with LPS stimulation by qRT-PCR analysis; assay type: functional, cell-based
In short: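 Bv.2 microglia stimulated with LPS 200 ng/mL with or without compound at 10 μM for 24 h. Arg1 mRNA measured by qRT-PCR, Actinb as housekeeping gene, 2^-ΔΔCT method, fold change relative to basal. n ≥ 4 independent experiments in triplicate.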

[6] = biological target: Mitogen-activated protein kinase 14 (Mus musculus) (UniProt P47811); assay: Inhibition of LPS-stimulated p38 alpha phosphorylation in mouse BV-2 cells at 10 uM measured after 30 mins by Western blot analysis; assay type: cell-based
In short: (§2)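 Bv.2 cells exposed with or without LPS for 15–90 min. Protein extracts run on SDS-PAGE, blotted to PVDF, probed with anti-phospho-p38α MAPK and anti-total p38α MAPK (1:1000), ECL detection. Quantified by densitometry, mean ± SEM, n = 3.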

[7] = biological target: Mitogen-activated protein kinase 14 (Mus musculus) (UniProt P47811); assay: Inhibition of LPS-stimulated p38 alpha phosphorylation in mouse BV-2 cells at 10 uM measured after 60 to 90 mins by Western blot analysis; assay type: cell-based; details: time 60-90 min; in short: as §2
SW1573 [8] = assay: Growth inhibition of human SW1573 cells overexpressing P-glycoprotein measured after 48 hrs in absence of verapamil by SRB colorimetric assay; assay type: functional
In short: as §1, with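 “read-out. Cells grown in RPMI 1640 with 5% FBS and 1 mM glutamine at 37 °C, 5% CO₂.” for “read-out.”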

SW1573 [9] = assay: Growth inhibition of human SW1573 cells overexpressing P-glycoprotein measured after 48 hrs in presence of verapamil by SRB colorimetric assay; assay type: functional
In short: as §1, with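 “read-out. Cells grown in RPMI 1640 with 5% FBS and 1 mM glutamine at 37 °C, 5% CO₂.” for “read-out.”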

[10] = Resistance factor, ratio of GI50 for growth inhibition of human SW1573 cells overexpressing P-glycoprotein measured after 48 hrs in absence of verapamil to GI50 for growth inhibition of human SW1573 cells measured after 48 hrs in absence of verapamil; assay type: functional
In short: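 Resistance factor: GI50 in P-gp-overexpressing SW1573 divided by GI50 in parental SW1573, each from 48 h SRB growth-inhibition assay without verapamil. Values are means of three or more independent experiments.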

SW1573 [11] = assay: Growth inhibition of human SW1573 cells measured after 48 hrs in presence of verapamil by SRB colorimetric assay; assay type: functional
In short: as §1, with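 “read-out. Cells grown in RPMI 1640 with 5% FBS and 1 mM glutamine at 37 °C, 5% CO₂.” for “read-out.”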

SW1573 [12] = assay: Growth inhibition of human SW1573 cells measured after 48 hrs in absence of verapamil by SRB colorimetric assay; assay type: functional
In short: as §1, with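 “read-out. Cells grown in RPMI 1640 with 5% FBS and 1 mM glutamine at 37 °C, 5% CO₂.” for “read-out.”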

[13] = Resistance factor, ratio of GI50 for growth inhibition of human SW1573 cells overexpressing P-glycoprotein measured after 48 hrs in presence of verapamil to GI50 for growth inhibition of human SW1573 cells measured after 48 hrs in presence of verapamil; assay type: functional
In short: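 SW1573 parental and P-gp-overexpressing cells given 48 h exposure to serial dilutions (0.001–100 μM) in medium containing verapamil at a final 10 μM as P-gp transport inhibitor. SRB read-out, GI50 by NCI formulas. Resistance factor taken as GI50 in SW1573/P-gp divided by GI50 in SW1573.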

Chain of Mitogen-activated protein kinase 14 (Mus musculus) (P47811 whole entry): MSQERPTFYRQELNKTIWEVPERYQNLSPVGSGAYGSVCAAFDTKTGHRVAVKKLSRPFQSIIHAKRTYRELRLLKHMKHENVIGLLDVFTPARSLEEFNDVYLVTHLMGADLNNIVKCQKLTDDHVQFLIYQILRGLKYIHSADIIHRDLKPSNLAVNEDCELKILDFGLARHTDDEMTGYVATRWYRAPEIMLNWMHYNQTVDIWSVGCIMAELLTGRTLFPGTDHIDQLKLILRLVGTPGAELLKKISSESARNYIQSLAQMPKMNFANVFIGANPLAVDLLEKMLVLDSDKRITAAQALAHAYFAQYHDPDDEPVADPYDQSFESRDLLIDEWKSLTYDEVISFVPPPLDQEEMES

Compound	GI50 (A549)	GI50 (SW1573 [1])	GI50 (HeLa)	GI50 (HBL-100)	GI50 (T47D)	GI50 (WiDr)	Activity (BV-2 [2])	Activity (BV-2 [3])	Activity (BV-2 [4])	Activity (BV-2 [5])	inhibition [6]	inhibition [7]	GI50 (SW1573 [8])	GI50 (SW1573 [9])	RatioGI50 [10]	GI50 (SW1573 [11])	GI50 (SW1573 [12])	RatioGI50 [13]
CCCCCCCCCCCCS[C@@H]1[C@H](O)[C@@H](O)[C@H](O)[C@H]2COC(=O)N21	16 µM	18 µM	17 µM	17 µM	18 µM	18 µM												
O=C1OC[C@@H]2[C@@H](O)[C@H](OCc3ccccc3)[C@@H](F)[C@@H](O)N12	> 100 µM	> 100 µM	> 100 µM	> 100 µM	> 100 µM	> 100 µM												
O=C1OC[C@@H]2[C@@H](O)[C@H](O)[C@H](F)[C@@H](O)N12	> 100 µM	> 100 µM	> 100 µM	> 100 µM	> 100 µM	> 100 µM												
CCCCCCCCCCCCS(=O)(=O)[C@@H]1[C@@H](F)[C@@H](O)[C@H](O)[C@H]2COC(=O)N21	2.9 µM	3.6 µM	3.1 µM	7.4 µM	10 µM	4.3 µM												
O=C1OC[C@@H]2[C@@H](O)[C@H](O)[C@@H](F)[C@@H](O)N12	> 100 µM	> 100 µM	> 100 µM	> 100 µM	> 100 µM	> 100 µM	Active	Non-Toxic	Active									
CCCCCCCCCCCCS[C@@H]1[C@@H](F)[C@@H](OCc2ccccc2)[C@H](O)[C@H]2COC(=O)N21	13 µM	18 µM	19 µM	18 µM	20 µM	18 µM												
CCCCCCCCCCCCS[C@@H]1[C@H](F)[C@@H](OCc2ccccc2)[C@H](O)[C@H]2COC(=O)N21	18 µM	19 µM	13 µM	19 µM	18 µM	20 µM												
O=c1[nH]cc(F)c(=O)[nH]1 [FLUOROURACIL]	2.2 µM	4.3 µM	15 µM	5.5 µM	47 µM	49 µM												
O=C1OC[C@@H]2[C@@H](O)[C@H](O)[C@@H](O)[C@@H](O)N12	> 100 µM	> 100 µM	> 100 µM	> 100 µM	> 100 µM	> 100 µM												
CCCCCCCCCCCCS[C@@H]1[C@H](F)[C@@H](O)[C@H](O)[C@H]2COC(=O)N21	17 µM	22 µM	19 µM	22 µM	21 µM	21 µM	Active	Non-Toxic	Active									
CCCCCCCCCCCCS(=O)(=O)[C@@H]1[C@@H](OC)[C@@H](O)[C@H](O)[C@H]2COC(=O)N21	15 µM	21 µM	20 µM	20 µM	17 µM	21 µM												
CCCCCCCCCCCCS(=O)(=O)[C@@H]1[C@H](O)[C@@H](OCc2ccccc2)[C@H](O)[C@H]2COC(=O)N21	7.1 µM	10 µM	9.2 µM	15 µM	14 µM	13 µM	Active	Non-Toxic	Active									
O=C1OC[C@@H]2[C@@H](O)[C@H](OCc3ccccc3)[C@H](F)[C@@H](O)N12	> 100 µM	> 100 µM	> 100 µM	> 100 µM	> 100 µM	> 100 µM												
CCCCCCCCCCCCS[C@@H]1[C@@H](O)[C@@H](O)[C@H](O)[C@H]2COC(=O)N21	18 µM	25 µM	19 µM	26 µM	25 µM	23 µM												
O=C1OC[C@@H]2[C@@H](O)[C@H](O)[C@H](O)[C@@H](O)N12	> 100 µM	> 100 µM	> 100 µM	> 100 µM	> 100 µM	> 100 µM												
CCCCCCCCCCCCS(=O)(=O)[C@@H]1[C@@H](F)[C@@H](OCc2ccccc2)[C@H](O)[C@H]2COC(=O)N21	4.2 µM	4.5 µM	3.6 µM	3.4 µM	3.8 µM	4.3 µM												
CCCCCCCCCCCCS(=O)(=O)[C@@H]1[C@H](F)[C@@H](OCc2ccccc2)[C@H](O)[C@H]2COC(=O)N21	4.3 µM	4.2 µM	3.3 µM	4.2 µM	9.7 µM	3.6 µM	Active	Non-Toxic	Active	Active	inactive	inactive						
CC(=O)O[C@H]1C(=O)[C@@]2(C)[C@H]([C@H](OC(=O)c3ccccc3)[C@]3(O)C[C@H](OC(=O)[C@H](O)[C@@H](NC(=O)c4ccccc4)c4ccccc4)C(C)=C1C3(C)C)[C@]1(OC(C)=O)CO[C@@H]1C[C@@H]2O [PACLITAXEL]													300 nM	0.31 nM	564	0.46 nM	0.53 nM	0.7
